Here are results for 20 compounds from ChEMBL document CHEMBL1135530, “Selective alpha4beta7 integrin antagonists and their potential as antiinflammatory agents” (J Med Chem, 2002).

pIC50: −log10 of the molar value. Peptide text beside a SMILES is read from it.

One test concerns the target Integrin alpha-4/beta-1 (Homo sapiens, UniProt P05556+P13612). Put plainly: Inhibitory concentration affording 50% inhibition of alpha4-beta1 integrin binding to VCAM-1, using ELISA assay. The test is classed as protein-complex assay. Summed up:
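α4β1 extracted from Ramos cell membranes (lectin chromatography, gel filtration in 1% octylglucoside), with 1 mM MnCl2 throughout. Wells coated with 4 µg/mL recombinant soluble human VCAM-1 (5 N-terminal Ig domains, from CHO cells) and blocked with 1% BSA. Inhibitor and receptor 2 h at 37 °C in Tris pH 7.4. Bound receptor detected with anti-β1 mAb 2D4.6, then HRP anti-mouse and TMB at 450 nm. IC50 at half-maximal absorbance.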

The next test concerns the target T1, Integrin alpha-4/beta-7 (Homo sapiens, UniProt P13612+P26010).
T1 sequence (P13612 whole entry): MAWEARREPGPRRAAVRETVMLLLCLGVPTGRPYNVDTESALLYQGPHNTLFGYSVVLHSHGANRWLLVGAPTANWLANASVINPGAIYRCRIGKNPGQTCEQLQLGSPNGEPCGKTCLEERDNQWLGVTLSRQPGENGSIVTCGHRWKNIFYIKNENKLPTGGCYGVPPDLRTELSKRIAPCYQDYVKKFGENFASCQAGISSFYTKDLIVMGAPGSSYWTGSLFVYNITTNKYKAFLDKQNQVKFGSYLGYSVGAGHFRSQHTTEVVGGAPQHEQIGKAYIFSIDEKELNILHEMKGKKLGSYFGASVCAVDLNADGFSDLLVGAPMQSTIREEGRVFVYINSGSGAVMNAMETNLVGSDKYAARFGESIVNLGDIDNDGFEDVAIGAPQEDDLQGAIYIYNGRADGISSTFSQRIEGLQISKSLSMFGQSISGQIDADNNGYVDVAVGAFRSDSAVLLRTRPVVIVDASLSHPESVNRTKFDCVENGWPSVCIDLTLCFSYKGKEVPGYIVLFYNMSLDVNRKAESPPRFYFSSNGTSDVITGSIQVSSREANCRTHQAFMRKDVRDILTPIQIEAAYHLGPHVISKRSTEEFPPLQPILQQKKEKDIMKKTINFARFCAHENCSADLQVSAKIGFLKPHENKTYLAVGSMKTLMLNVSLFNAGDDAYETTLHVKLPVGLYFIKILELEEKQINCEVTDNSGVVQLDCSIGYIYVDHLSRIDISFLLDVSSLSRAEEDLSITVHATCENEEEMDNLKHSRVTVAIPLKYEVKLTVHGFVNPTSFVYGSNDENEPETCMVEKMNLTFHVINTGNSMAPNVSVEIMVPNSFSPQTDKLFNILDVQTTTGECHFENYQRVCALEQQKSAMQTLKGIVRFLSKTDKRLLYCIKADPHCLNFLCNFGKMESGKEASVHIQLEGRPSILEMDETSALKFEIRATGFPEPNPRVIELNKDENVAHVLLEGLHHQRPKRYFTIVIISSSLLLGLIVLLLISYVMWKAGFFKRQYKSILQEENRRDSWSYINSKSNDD
T1 sequence (P26010 whole entry): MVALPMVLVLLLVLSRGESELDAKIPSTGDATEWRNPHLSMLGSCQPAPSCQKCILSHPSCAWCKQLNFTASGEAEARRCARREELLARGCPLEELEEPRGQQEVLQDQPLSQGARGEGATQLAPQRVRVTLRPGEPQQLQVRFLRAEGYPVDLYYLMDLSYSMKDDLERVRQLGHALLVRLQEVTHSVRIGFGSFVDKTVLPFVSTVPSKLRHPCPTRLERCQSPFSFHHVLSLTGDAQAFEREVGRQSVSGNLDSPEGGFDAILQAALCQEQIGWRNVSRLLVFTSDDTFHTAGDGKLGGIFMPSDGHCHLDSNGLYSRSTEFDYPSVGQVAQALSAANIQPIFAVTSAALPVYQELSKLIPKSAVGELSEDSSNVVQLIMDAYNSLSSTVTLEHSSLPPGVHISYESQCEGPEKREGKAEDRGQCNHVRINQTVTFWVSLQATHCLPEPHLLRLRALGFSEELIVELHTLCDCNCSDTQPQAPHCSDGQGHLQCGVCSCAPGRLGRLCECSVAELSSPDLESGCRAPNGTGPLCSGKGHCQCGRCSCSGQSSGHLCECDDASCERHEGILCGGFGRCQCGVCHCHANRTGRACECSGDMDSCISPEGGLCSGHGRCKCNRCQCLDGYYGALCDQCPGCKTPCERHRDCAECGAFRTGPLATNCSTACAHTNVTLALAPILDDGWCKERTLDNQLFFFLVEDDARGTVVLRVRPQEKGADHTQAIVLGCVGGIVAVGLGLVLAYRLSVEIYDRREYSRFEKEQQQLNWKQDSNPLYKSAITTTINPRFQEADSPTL
Briefly: Ability to block the alpha4-beta7 integrin-MAdCAM-1 binding interaction using a protein ELISA format. The test is classed as protein-complex assay. Summed up: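 Plates coated overnight at 4 °C with anti-human α4 antibody 9F10 (2 µg/mL), blocked in Tris pH 7.5 buffer with 1 mM MnCl2, Tween-20 and 0.5% BSA, then loaded with α4β7 purified from transfected JY cells (2 µg/mL). Compounds (1 nM–200 µM final, triplicate) plus MAdCAM-1-Ig-HRP (1 µg/mL), 2 h room temperature. TMB read at 450 nm; IC50 at half-maximal absorbance.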
On the technique in general: ELISA stands for enzyme-linked immunosorbent assay.

Integrin alpha-4/beta-1, sequence (P05556 whole entry, one chain of several, the tested form may be a part): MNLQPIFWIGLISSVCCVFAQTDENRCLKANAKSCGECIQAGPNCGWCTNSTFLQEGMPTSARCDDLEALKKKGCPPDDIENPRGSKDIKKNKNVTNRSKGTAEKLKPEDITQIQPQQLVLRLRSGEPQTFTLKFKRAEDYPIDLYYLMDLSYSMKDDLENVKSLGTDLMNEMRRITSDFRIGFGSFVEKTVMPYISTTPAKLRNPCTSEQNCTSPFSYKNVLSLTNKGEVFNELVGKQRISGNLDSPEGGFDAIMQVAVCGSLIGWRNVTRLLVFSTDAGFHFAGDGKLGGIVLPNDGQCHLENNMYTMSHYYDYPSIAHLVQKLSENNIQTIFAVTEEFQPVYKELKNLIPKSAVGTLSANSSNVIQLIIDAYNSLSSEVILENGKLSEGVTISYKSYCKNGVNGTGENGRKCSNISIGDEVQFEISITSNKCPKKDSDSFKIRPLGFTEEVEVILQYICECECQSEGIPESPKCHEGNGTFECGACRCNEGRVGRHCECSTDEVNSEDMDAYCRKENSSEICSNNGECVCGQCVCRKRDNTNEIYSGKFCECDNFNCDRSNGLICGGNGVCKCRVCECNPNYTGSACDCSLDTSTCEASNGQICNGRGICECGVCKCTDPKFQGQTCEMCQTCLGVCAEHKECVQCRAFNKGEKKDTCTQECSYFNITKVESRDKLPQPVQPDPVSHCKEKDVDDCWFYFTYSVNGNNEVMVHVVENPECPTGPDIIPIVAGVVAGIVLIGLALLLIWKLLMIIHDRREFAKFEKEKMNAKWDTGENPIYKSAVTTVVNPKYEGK

For orientation: pIC50 means −log10 of the IC50, conventionally taken in molar units. As to `CC(C)C[C@@H]1NC(=O)[C@H]([C@@H](C)O)NC(=O)[C@H](CC(=O)O)NC(=O)[C@H](CO)NC(=O)[C@H](Cc2ccc(O)cc2)NC(=O)[C@@H](N)CSSC[C@@H](C(N)=O)NC1=O`, the pIC50 on Integrin alpha-4/beta-1 is 8.05; at Integrin alpha-4/beta-7, 6.89.

As for `CC(C)C[C@@H]1NC(=O)[C@H]([C@@H](C)O)NC(=O)[C@H](CC(=O)O)NC(=O)[C@H](CO)NC(=O)[C@H](CCCNC(=N)N)NC(=O)[C@@H](N)CSSC[C@@H](C(N)=O)NC1=O`, the pIC50 at Integrin alpha-4/beta-1 is 5.38; at Integrin alpha-4/beta-7 it was 6.92.

`CC(C)C[C@@H]1NC(=O)[C@H]([C@@H](C)O)NC(=O)[C@H](CCC(=O)O)NC(=O)[C@H](CO)NC(=O)[C@H](CCCN=C(N)N)NC(=O)[C@@H](N)CSSC[C@@H](C(N)=O)NC1=O`: the negative-log IC50 (pIC50) at Integrin alpha-4/beta-1 was 5.52; at Integrin alpha-4/beta-7, 4.52.

As to `CSCC[C@H](N)C(=O)N[C@@H](CC(=O)O)C(=O)N[C@H]1CSSC[C@@H](C(N)=O)NC(=O)[C@H](CC(C)C)NC(=O)[C@H]([C@@H](C)O)NC(=O)[C@H](CC(=O)O)NC(=O)[C@H](CO)NC(=O)[C@H](CCCN=C(N)N)NC1=O` (HELM PEPTIDE1{M.D.C.R.S.D.T.L.C.[am]}$PEPTIDE1,PEPTIDE1,3:R3-9:R3$$$V2.0), the negative-log IC50 (pIC50) on Integrin alpha-4/beta-1 was 4.93; on Integrin alpha-4/beta-7, 6.19.

`CC(C)C[C@@H]1NC(=O)[C@H]([C@@H](C)O)NC(=O)[C@H](CC(N)=O)NC(=O)[C@H](CO)NC(=O)[C@H](CCCNC(=N)N)NC(=O)[C@@H](N)CSSC[C@@H](C(=O)O)NC1=O`: the pIC50 at Integrin alpha-4/beta-1 was 5.66; at Integrin alpha-4/beta-7 it was 4.40.

With `CC(C)C[C@@H]1NC(=O)[C@H]([C@@H](C)O)NC(=O)[C@H](CC(N)=O)NC(=O)[C@H](CO)NC(=O)[C@H](CCCNC(=N)N)NC(=O)[C@@H](N)CSSC[C@@H](C(N)=O)NC1=O`, the negative-log IC50 (pIC50) is 4.06 at Integrin alpha-4/beta-1 and 3.76 on Integrin alpha-4/beta-7.

Consider `C[C@@H]1NC(=O)[C@H]([C@@H](C)O)NC(=O)[C@H](CC(=O)O)NC(=O)[C@H](CO)NC(=O)[C@H](CCCN=C(N)N)NC(=O)[C@@H](N)CSSC[C@@H](C(N)=O)NC1=O` (HELM PEPTIDE1{C.R.S.D.T.A.C.[am]}$PEPTIDE1,PEPTIDE1,1:R3-7:R3$$$V2.0), for which the values for the pIC50 on Integrin alpha-4/beta-1 and on Integrin alpha-4/beta-7 were 4.40 and 4.64, respectively.

Take `C[C@@H](O)[C@@H]1NC(=O)[C@H](CC(=O)O)NC(=O)[C@H](CO)NC(=O)[C@H](CCCNC(=N)N)NC(=O)[C@@H](N)CSSC[C@@H](C(N)=O)NC(=O)[C@@H]2CCCN2C1=O`: the pIC50 at Integrin alpha-4/beta-1 is 4.43; at Integrin alpha-4/beta-7, 4.40.

For `CC(C)C[C@@H]1NC(=O)[C@H](CO)NC(=O)[C@H](CC(=O)O)NC(=O)[C@H](CO)NC(=O)[C@H](CCCNC(=N)N)NC(=O)[C@@H](N)CSSC[C@@H](C(N)=O)NC1=O`, the pIC50 on Integrin alpha-4/beta-1 was 4.85; on Integrin alpha-4/beta-7, 6.54.

For `CC(C)C[C@@H]1NC(=O)[C@H]([C@@H](C)O)NC(=O)[C@H](CCC(N)=O)NC(=O)[C@H](CO)NC(=O)[C@H](CCCNC(=N)N)NC(=O)[C@@H](N)CSSC[C@@H](C(N)=O)NC1=O` (HELM PEPTIDE1{C.R.S.Q.T.L.C.[am]}$PEPTIDE1,PEPTIDE1,1:R3-7:R3$$$V2.0), the negative-log IC50 (pIC50) at Integrin alpha-4/beta-1 and on Integrin alpha-4/beta-7 was less than 4.00 throughout.

For the compound `CC(C)C[C@@H]1NC(=O)[C@H]([C@@H](C)O)NC(=O)[C@H](CC(=O)O)NC(=O)[C@H]([C@@H](C)O)NC(=O)[C@H](CCCN=C(N)N)NC(=O)[C@@H](N)CSSC[C@@H](C(N)=O)NC1=O`, the pIC50 was 5.13 at Integrin alpha-4/beta-1 and 5.68 at Integrin alpha-4/beta-7.

`CC(C)C[C@@H]1NC(=O)[C@H]([C@@H](C)O)NC(=O)[C@H](CC(=O)O)NC(=O)[C@H](CO)NC(=O)[C@H](Cc2cnc[nH]2)NC(=O)[C@@H](N)CSSC[C@@H](C(N)=O)NC1=O`: the pIC50 at Integrin alpha-4/beta-1 is 5.96; at Integrin alpha-4/beta-7, 6.41.

Take `CC(C)C[C@H]1NC(=O)[C@H]([C@H](C)O)NC(=O)[C@H](CC(=O)O)NC(=O)[C@H](CO)NC(=O)[C@@H](CCCN=C(N)N)NC(=O)[C@H](N)CSSC[C@H](C(N)=O)NC1=O`: the negative logarithm of the IC50 (pIC50) on Integrin alpha-4/beta-1 and on Integrin alpha-4/beta-7 was less than 4.00 in each case.

Turning to `CC(C)C[C@@H]1NC(=O)[C@H]([C@@H](C)O)NC(=O)[C@H](CC(=O)O)NC(=O)[C@H](CO)NC(=O)[C@H](Cc2c[nH]c3ccccc23)NC(=O)[C@@H](N)CSSC[C@@H](C(N)=O)NC1=O`, the results for the pIC50 at Integrin alpha-4/beta-1 and on Integrin alpha-4/beta-7 were 6.80 and 6.37, respectively.

Consider `CC(C)C[C@@H]1NC(=O)[C@H]([C@@H](C)O)NC(=O)[C@H](CC(=O)O)NC(=O)[C@H](CO)NC(=O)[C@H](CCCNC(=N)N)NC(=O)[C@@H](N)CSSC[C@@H](C(=O)NCC(N)=O)NC1=O` (HELM PEPTIDE1{C.R.S.D.T.L.C.G.[am]}$PEPTIDE1,PEPTIDE1,1:R3-7:R3$$$V2.0), for which the negative-log IC50 (pIC50) on Integrin alpha-4/beta-1 was 5.42; at Integrin alpha-4/beta-7, 6.96.

As for `CC(C)C[C@@H]1NC(=O)[C@H]([C@@H](C)O)NC(=O)[C@H](CC(=O)O)NC(=O)[C@H](C)NC(=O)[C@H](CCCNC(=N)N)NC(=O)[C@@H](N)CSSC[C@@H](C(N)=O)NC1=O` (HELM PEPTIDE1{C.R.A.D.T.L.C.[am]}$PEPTIDE1,PEPTIDE1,1:R3-7:R3$$$V2.0), the results for the pIC50 at Integrin alpha-4/beta-1 and at Integrin alpha-4/beta-7 were 5.44 and 5.66, respectively.

As to `CC(C)C[C@@H]1NC(=O)[C@H]([C@@H](C)O)NC(=O)[C@H](CC(=O)O)NC(=O)[C@H](CO)NC(=O)[C@H](Cc2ccccc2)NC(=O)[C@@H](N)CSSC[C@@H](C(N)=O)NC1=O`, the pIC50 is 7.30 at Integrin alpha-4/beta-1 and 6.26 on Integrin alpha-4/beta-7.

In the case of `CC(C)C[C@@H]1NC(=O)[C@H]([C@@H](C)O)NC(=O)[C@H](CC(=O)O)NC(=O)[C@H](CO)NC(=O)[C@H](C)NC(=O)[C@@H](N)CSSC[C@@H](C(N)=O)NC1=O` (HELM PEPTIDE1{C.A.S.D.T.L.C.[am]}$PEPTIDE1,PEPTIDE1,1:R3-7:R3$$$V2.0), the pIC50 at Integrin alpha-4/beta-1 is 5.55; on Integrin alpha-4/beta-7, 5.96.

Turning to `CC(C)[C@@H]1NC(=O)[C@H]([C@@H](C)O)NC(=O)[C@H](CC(=O)O)NC(=O)[C@H](CO)NC(=O)[C@H](CCCNC(=N)N)NC(=O)[C@@H](N)CSSC[C@@H](C(N)=O)NC1=O`, the negative logarithm of the IC50 (pIC50) at Integrin alpha-4/beta-1 is 4.23; at Integrin alpha-4/beta-7 it was 5.35.

In the case of `CC(C)C[C@@H]1NC(=O)[C@H]([C@@H](C)O)NC(=O)[C@H](C)NC(=O)[C@H](CO)NC(=O)[C@H](CCCN=C(N)N)NC(=O)[C@@H](N)CSSC[C@@H](C(N)=O)NC1=O` (HELM PEPTIDE1{C.R.S.A.T.L.C.[am]}$PEPTIDE1,PEPTIDE1,1:R3-7:R3$$$V2.0), the negative logarithm of the IC50 (pIC50) on Integrin alpha-4/beta-1 and at Integrin alpha-4/beta-7 was less than 4.00 in each case.
